MT stabilize HCS: stabilizes microtubules in HeLa cells. 200,000 tested, 0.83% active. HeLa tubulin immunostaining HCS, 24 h; share of cells brighter than vehicle mean+2SD. % tubulin-high responders, % at 10 µM;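 active means plate Z-score above 3 for both tubulin-high and condensed-nucleus cell shares, with cell loss under 80%, at 10 µM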;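 further: anti alpha tubulin signal scored within the nucleus-defined area of each cell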
Ba/F3 V617F tox: loss of viability in JAK2V617F-driven Ba/F3 cells | 220,000 tested, 1.1% active | inhibition, % at 5.6 µM | Ba/F3 EpoR-JAK2V617F viability, ATP luminescence;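 active means inhibition above the campaign mean plus 3 SD over all tested compounds, cut at about 24% in these data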;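 further: cytokine-independent growth of Ba/F3 cells driven by EpoR plus mutant JAK2; 0% = DMSO-treated cells and 100% = JAK inhibitor I control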
APP transl inh: APP translation inhibition | SH-SY5Y APP 5'UTR-luciferase reporter, luminescence | inhibition, % at 2 µM | 190,000 tested, 0.82% active | AID 1285;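 active means inhibition above a set limit, derived from the sample mean plus 3 SD, cut at about 45% in these data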
bCat nuc transl: beta-catenin nuclear translocation modulation | HeLa beta-catenin nuclear translocation, immunofluorescence imaging | nuclear translocation activity, % at 5 µM | 190,000 tested, 0.3% active | AID 1665;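 active means nuclear translocation activity above 50% at 5 µM, with a well cell count of 50 or more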;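 further: per-cell ratio of nuclear to cytoplasmic median beta-catenin stain intensity; plate controls were DMSO negative control for no effect and GSK-3 inhibitor IX positive control for full effect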
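System: Human HeLa cells, endogenous beta-catenin | Compound dosing: 5 µM primary, 0.02–20 µM confirmation | Timing: 24 h compound exposure at 37°C, 5% CO2 | Measured by: Fluorescence imaging of beta-catenin antibody stain plus DAPI | Read-out basis: % activation of per-cell nuclear versus cytoplasmic median beta-catenin signal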
BaF3 tox: counter-screen for JAK2V617F inhibitors: parental Ba/F3 viability inhibitors. CellTiter-Glo ATP luminescence. inhibition, % at 5.6 µM. 220,000 tested, 1.1% active. AID 1486;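 active means inhibition above a per-campaign cutoff, the mean inhibition of all tested compounds plus 3 SD, cut at about 27% in these data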;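 further: 0% = DMSO wells and 100% = JAK Inhibitor I control wells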
IEC-6 cytotox: IEC-6 cytotoxicity, counter-screen for KLF5 inhibitors | luminescence viability | inhibition, % at 5 µM | 290,000 tested, 0.78% active | AID 1825;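 further: 0% = plate median of test compound wells and 100% = cytotoxic reference compound wells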
IEC-6 tox confirm: IEC-6 cytotoxicity, confirmation assay; inhibition, % at 5 µM; 1,900 tested, 63% active; shares compounds with IEC-6 cytotox; AID 1907; IEC-6 rat intestinal epithelial viability, luminescence;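 further: 0% = vehicle and 100% = reference cytotoxic drug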
Active calls of the source: *; x = no result given. Compounds with a hit are over-represented: about 2.2% of the library has one in this group of screens. Unless noted, no stated cut-off is given here; in the data, active means inhibition above about 22%; inactive means the rest.

SMILES | MT stabilize HCS | Ba/F3 V617F tox | APP transl inh | bCat nuc transl | BaF3 tox | IEC-6 cytotox | IEC-6 tox confirm
O=C(OCC(=O)N1CCCC1=O)c1nc(Cl)c(Cl)c(Cl)c1Cl | x | x | x | x | x | 42* | 5
COc1ccc2nc(-c3ccccc3)nc(SCC(=O)NCC3CCCO3)c2c1 (centres undefined) | x | x | x | x | x | 9 | x
CCCNc1nc(-c2ccccc2)c(C(=O)OCC)cc1C#N | 27* | 59* | 82* | 20 | 58* | 46* | 75*
CCN(CC)CCC(=O)NN | 5 | 2 | -5 | 0 | 0 | 2 | x
CCN(CC)c1ccc2cc(-c3nc4ccccc4n3C)c(=O)oc2c1 | 29* | 69* | 87* | 66* | 77* | 84* | 66*
O=C(N/N=C/c1ccc(O)cc1O)c1ccc(CN2C(=O)c3cccc4cccc2c34)cc1 | 8 | 19 | 60* | 1 | 5 | 34* | 52*
CCCCCCCCCCCCCCCCn1cc[n+](C)c1 | 72* | 98* | 29 | 18 | 69* | 35* | 32*
CN(C)S(=O)(=O)c1cccc(NC(=O)c2sccc2-c2ccccc2)c1 | x | x | x | x | x | 1 | x
CC(C)CC[n+]1ccccc1/C=C/c1ccc(N(C)C)cc1 | x | x | x | x | x | 43* | 34*
O=S(=O)(Nc1cccc2cccnc12)c1ccc(S(=O)(=O)N2CCCC2)cc1 | 8 | 3 | -4 | x | 6 | 32* | 35*
Cc1c(Cl)c(C(=O)N2CCCCCC2)nn1C | x | x | x | x | x | -4 | x
Cc1cccc(N2CCN(C(=O)CCNS(=O)(=O)c3cccs3)CC2C)c1 (centres undefined) | x | x | x | x | x | 4 | x
COc1ccc(/C=N/NC(=O)c2cc3c(OC)ccc(OC)c3[nH]2)cc1O | x | x | x | x | x | 40* | 20
COc1cc(C2=NOC(C(=O)NCc3ccco3)C2)cc(OC)c1OC (centres undefined) | 23* | 43* | 6 | 60* | 51* | 26* | 44*
O=c1cc(-c2ccccc2Cl)oc2cc(O)cc(O)c12 | 6 | 4 | -22 | x | 8 | -2 | x
COc1cc2c(cc1OC)CN(C(=O)/C=C/c1ccccc1[N+](=O)[O-])CC2 | x | x | x | x | x | 24* | 16
CCC(=O)Nc1ccc2c(c1)nc1n2CCN(C2CCCCC2)C1 | x | -4 | 2 | 0 | -3 | -4 | x
CS(=O)(=O)c1ccc(C(=O)N2CC(=O)Nc3ccccc32)cc1 | x | x | x | x | x | 4 | x
Cc1nc(NC(=O)c2ccc(F)cc2)sc1C(=O)Nc1ccc2c(c1)CCC2 | 1 | -4 | -28 | x | -1 | -4 | x
O=C(CCc1nnc(COc2ccccc2)o1)NCCc1cccs1 | 3 | -1 | -23 | 2 | 6 | -8 | x
COc1ccc(NC(=O)/C(Cl)=C(/Cl)S(=O)Cc2ccccc2Cl)cn1 (centres undefined) | 21 | 102* | 94* | -4 | 103* | 102* | 86*
COC(=O)c1ccc(C)c(NS(=O)(=O)c2ccc3c(c2)OCCO3)c1 | 21* | 75* | 93* | 7 | 55* | 80* | 54*
NCCNc1ccc(C(=O)N2c3ccccc3Sc3ccccc32)cc1[N+](=O)[O-] | x | x | x | x | x | 35* | 24*
Cc1ccc(COC(=O)c2cc([N+](=O)[O-])ccc2N2CCOCC2)cc1 | x | x | x | x | x | 87* | 61*
CN(C)S(=O)(=O)c1cccc(CSCc2cccc(S(=O)(=O)N(C)C)c2)c1 | x | x | x | x | x | 9 | x
SMILES | MT stabilize HCS | Ba/F3 V617F tox | APP transl inh | bCat nuc transl | BaF3 tox | IEC-6 cytotox | IEC-6 tox confirm
CC(=O)Nc1sc2c(c1-c1nc3ccccc3s1)CCN(C(C)C)C2 | 35 | 95* | 70* | 27 | 73* | 99* | 29*
CC1CCCCN1CCNC(=O)c1ccc2c(c1)N(Cc1ccccc1)C(=O)c1ccccc1S2(=O)=O (centres undefined) | x | x | x | x | x | -9 | x
c1ccn2cc(-c3ccc4c(c3)OCCO4)nc2c1 | 3 | 13 | -117 | 0 | 14 | 11 | x
O=C(CNC(=O)c1sc2ccccc2c1Cl)NC1CC1 | x | x | x | x | x | 8 | x
CC(C)c1nnc(NC(=O)c2ccc3c(c2)OCO3)s1 | 2 | 2 | -148 | 0 | 3 | 5 | x
COc1ccc(C(=O)N/N=C/c2sc3ccccc3c2O)cc1 | 4 | 1 | 51* | -1 | 7 | 27* | 12
NC(N)=NC(N)=Nc1ccc2ccccc2c1 | 3 | 15 | 6 | 1 | 2 | 2 | x
O=C(Nc1ccc2c(c1)OCCO2)C(=O)c1c[nH]c2ccccc12 | x | x | x | x | x | 66* | 46*
